An excerpt weighted towards active compounds, which were near 3.3% of everything screened.
ABHD4 inh: inhibits mouse alpha/beta hydrolase domain 4; inhibition, % at 8.92 µM; purified mABHD4, FP-Rh probe fluorescence polarization; AID 720543; 370,000 compounds, 0.54% hits; Q8VD66;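 active = inhibition exceeding the mean over every tested compound plus 3 SD, cut at about 30% in these data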;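 note: 0% = plate median of compound wells and 100% = S159A mutant with DMSO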
Target sequence (Q8VD66 whole entry, looked up, the tested form may be a part): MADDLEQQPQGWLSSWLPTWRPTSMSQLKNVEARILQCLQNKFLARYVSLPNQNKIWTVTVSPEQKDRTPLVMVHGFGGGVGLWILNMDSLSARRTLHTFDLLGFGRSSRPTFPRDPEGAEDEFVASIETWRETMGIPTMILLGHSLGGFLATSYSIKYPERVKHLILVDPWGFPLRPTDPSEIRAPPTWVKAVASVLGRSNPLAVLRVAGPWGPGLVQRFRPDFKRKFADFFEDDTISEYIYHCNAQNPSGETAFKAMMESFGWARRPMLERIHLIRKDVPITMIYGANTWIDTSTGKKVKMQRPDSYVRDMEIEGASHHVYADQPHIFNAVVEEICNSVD
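System: mouse ABHD4 enzyme, wild type / Medium: HEPES pH 7.0, NaCl, Pluronic buffer / Reagent: FP-Rh activity-based fluorescent probe / Control set: S159A mutant high control, sample median low control / Detection: fluorescence polarization with parallel and perpendicular emission, 525/598 nm / Schedule: 45 min + 60 min at 25 °C / Compound dosing: 8.92 µM, single dose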
PRMT1 FP inh: blocks human protein arginine methyltransferase 1; Q99873; recombinant PRMT1, activity-based probe fluorescence polarization; inhibition, % at 2.79 µM; 370,000 compounds, 1.3% hits;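 active = inhibition above about 21% made by adding two undisclosed values, limit read from the data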
SIAE inh: inhibitors of human sialic acid acetylesterase SIAE; SIAE FP-Rh probe binding, fluorescence polarization; inhibition, % at 9.66 µM; 370,000 compounds, 0.69% hits;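 active = inhibition above a cutoff: mean of compounds within the control limits plus 3 SD of those, cut at about 17% in these data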;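 note: 0% = plate median of compound wells and 100% = probe without SIAE protein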
TCR-CD3 inh: human TCR-CD3 binding inhibition; TAMRA-labeled TCR probe fluorescence, biochemical; inhibition, % at 9.4 µM; 360,000 compounds, 0.37% hits; AID 651800; in the data active = inhibition above about 19%;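 note: recombinant mutant TCR 2C K166C tagged with TAMRA read by polarization; 0% = receptor in buffer alone and 100% = receptor with positive control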
rCAG RNA binder: molecules binding r(CAG) RNA repeats. r(CAG) RNA repeat, TO-PRO-1 dye displacement fluorescence. inhibition, % at 3 µM. 370,000 compounds, 1.3% hits;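 active = inhibition above the plate cutoff, the mean of all test compounds on that plate plus 3 SD, cut at about 35% in these data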;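 note: 0% = DMSO alone and 100% = 100 µM mitoxantrone as full dye displacement; higher means more dye released from RNA so lower well fluorescence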
rCAG bind conf: r(CAG) RNA repeat binding, confirmation; shares compounds with rCAG RNA binder; TO-PRO-1 dye displacement fluorescence; inhibition, % at 3 µM; 4,300 compounds, 70% hits; AID 652065;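 active = inhibition above a per-plate cutoff, the mean inhibition of sample wells plus 3 SD, cut at about 35% in these data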;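 note: loss of TO-PRO-1 fluorescence as compound displaces dye from 1x1 AA loop RNA; 0% = DMSO only wells and 100% = 100 µM mitoxantrone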
dCAG dye counter: counter-screen for rCAG RNA binders: DNA CAG dye complex inhibitors | shares compounds with rCAG RNA binder | d(CAG) DNA oligo TO-PRO-1 dye displacement, fluorescence | inhibition, % at 3 µM | 4,300 compounds, 94% hits | AID 652068;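 active = inhibition above its plate's cutoff, the mean test-well inhibition plus 3 SD, cut at about 4.8% in these data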;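 note: 0% = DNA dye mix with DMSO and 100% = 100 µM mitoxantrone; hits displace the dye from DNA and so lower well fluorescence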
PRMT1 inh conf: confirmation of human PRMT1 inhibitors. shares compounds with PRMT1 FP inh. recombinant His-PRMT1, activity-based probe fluorescence polarization. inhibition, % at 2.79 µM. 3,300 compounds, 42% hits. AID 687036;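 active = mean inhibition across replicates above the hit cutoff derived for the earlier primary screen, cut at about 22% in these data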
mABHD4 conf: confirmation of mouse ABHD4 inhibitors | shares compounds with ABHD4 inh | purified mABHD4, FP-Rh probe fluorescence polarization | inhibition, % at 8.92 µM | 1,800 compounds, 55% hits | AID 720658;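 active = mean inhibition across replicates above the hit cutoff set in the primary screen, cut at about 30% in these data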;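 note: 0% = wild-type ABHD4 with DMSO and 100% = catalytically dead S159A mutant with DMSO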
* marks the source's active call; other numbers are inactive results.

For O=C(CSc1nnc(-c2ccccc2F)n1Cc1ccco1)Nc1ccccc1-c1ccccc1 the results were ABHD4 inh 3.9, PRMT1 FP inh 16.5, SIAE inh -2.8 and rCAG RNA binder 2.9.
Screening CN=c1scc(-c2ccccc2F)n1/N=C/c1ccc(O)c(O)c1O returned ABHD4 inh 48.5*, PRMT1 FP inh 20.2, SIAE inh 15.6, TCR-CD3 inh 15.7, rCAG RNA binder 40.9*, rCAG bind conf 56.2*, dCAG dye counter 25.4* and mABHD4 conf 59.9*.
For Cc1ccc(C(=O)NNC2CC(=O)N(c3ccc4c(c3)OCCO4)C2=O)cc1 (stereo unspecified) the results were ABHD4 inh 8.4, PRMT1 FP inh 4.1, SIAE inh 2.4, TCR-CD3 inh -4.9 and rCAG RNA binder 7.7.
`CC(=O)Nc1ccc(Nc2nc3ccccc3nc2NS(=O)(=O)c2ccc(Cl)c([N+](=O)[O-])c2)cc1` gave ABHD4 inh 49.2*, PRMT1 FP inh 4.1, SIAE inh 16.3, TCR-CD3 inh 4.3, rCAG RNA binder 91.2*, rCAG bind conf 93.2*, dCAG dye counter 76.4* and mABHD4 conf 67.7*.
For CC1(C)CC(=O)C=C(Nc2ccc(F)c(Cl)c2)C1 the results were ABHD4 inh 0.6, PRMT1 FP inh -0.2, SIAE inh -5.0, TCR-CD3 inh 7.5 and rCAG RNA binder -0.8.
FC(F)(F)c1ccc2c(c1)C1C=CCC1C(c1ccncc1)N2 (stereo unspecified) was read as ABHD4 inh 38.8*, PRMT1 FP inh 7.6, SIAE inh 9.8, TCR-CD3 inh -19.0, rCAG RNA binder 44.1*, rCAG bind conf 2.7, dCAG dye counter 2.0 and mABHD4 conf 13.2.
O=C(Cn1nc(-c2ccccc2)c2ccccc21)Oc1ccccc1 was read as ABHD4 inh -22.1, PRMT1 FP inh 3.1 and SIAE inh -4.3.
For O=C(Nc1cc([N+](=O)[O-])ccc1O)c1ccc2c(c1)C(=O)N(Cc1ccco1)C2=O the results were ABHD4 inh 38.0*, PRMT1 FP inh 7.8, SIAE inh 2.0, TCR-CD3 inh 13.3, rCAG RNA binder 83.2*, rCAG bind conf 63.9*, dCAG dye counter 24.9* and mABHD4 conf 50.8*.
O=C(O)c1ccc(COc2ccc3ccccc3c2/C=C2/NC(=O)N(Cc3ccc(F)cc3)C2=O)cc1 was read as ABHD4 inh -17.2, PRMT1 FP inh -2.7, SIAE inh -22.7, TCR-CD3 inh 1.4 and rCAG RNA binder 24.8.
Screening COc1ccccc1NC(=O)CN1CCN(CC(=O)Nc2ccc(Cl)c(C(F)(F)F)c2)CC1 returned ABHD4 inh -5.6, PRMT1 FP inh -1.2, SIAE inh -7.1, TCR-CD3 inh 5.7 and rCAG RNA binder -2.7.
Screening COc1ccccc1C1C2=C(N=c3s/c(=C/c4cccc(OCC(=O)O)c4)c(=O)n31)c1ccccc1CC2 (stereo unspecified) returned ABHD4 inh -18.2, PRMT1 FP inh 56.2*, SIAE inh -20.0, TCR-CD3 inh 10.5, rCAG RNA binder 59.3*, rCAG bind conf 77.8*, dCAG dye counter 43.1* and PRMT1 inh conf 22.1*.
Cc1nnsc1C(=O)N/N=C/c1ccccc1 was read as ABHD4 inh 2.9, PRMT1 FP inh -0.7, SIAE inh 2.7, TCR-CD3 inh 4.0 and rCAG RNA binder 1.2.
